Assay results as given in publication PMC3644855 (Nuclear medicine and biology, 2009).
Values joined by “and” are separate entries in the source; they are usually repeats but may differ in a detail not shown here. Equal values may be shown once. Read-outs that look alike come from different tables or passages of the source.

Legend:
[1] = biological target: T1, 5-HT1A receptor (Rattus norvegicus, UniProt P19327); assay: Brain tissue specific binding ratio [; assay type: in vivo
T1 sequence (P19327 1-422): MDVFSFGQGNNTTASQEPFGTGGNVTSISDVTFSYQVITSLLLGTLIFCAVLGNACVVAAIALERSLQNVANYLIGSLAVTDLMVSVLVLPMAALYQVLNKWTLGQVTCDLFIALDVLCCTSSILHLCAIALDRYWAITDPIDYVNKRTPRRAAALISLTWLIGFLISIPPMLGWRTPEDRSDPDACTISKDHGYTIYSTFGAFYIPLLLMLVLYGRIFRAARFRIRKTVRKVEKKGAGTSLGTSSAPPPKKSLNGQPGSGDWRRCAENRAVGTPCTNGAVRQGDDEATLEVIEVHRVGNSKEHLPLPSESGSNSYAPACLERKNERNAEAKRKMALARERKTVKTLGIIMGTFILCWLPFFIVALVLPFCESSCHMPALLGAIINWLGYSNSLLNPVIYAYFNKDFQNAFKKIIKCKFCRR
Method in brief: (§1)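 Male Sprague-Dawley rats (220–260 g, 3 per group), awake, got i.v. 0.5–1 mCi 18F-labelled test compound in 100 μL, carrying 1, 11 or 18 nmol unlabelled compound; killed at 5 or 30 min. Dissected brain regions and plasma, spiked with internal standard, homogenized at pH 12.5, extracted with hexane:ethyl acetate (4:1), dried and redissolved in 50% CH3CN. Analysed by UPLC-Q-TOF (positive ESI) against matrix calibration, triplicate. DUR = %ID/g × body weight/100.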

[2] = assay type: in vivo; details: rat i.v., LC/MS
Method in brief: as §1

[3] = biological target: T1, 5-HT1A receptor; assay: Brain tissue specific binding ratio [; assay type: in vivo; details: rat i.v., Radioactivity
Method in brief: (§2)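 Awake male Sprague-Dawley rats (220–260 g, 3 per group) got i.v. 0.5–1 mCi 18F-labelled test compound in 100 μL, containing 1, 11 or 18 nmol unlabelled compound. Killed 5 or 30 min later. Caudate, thalamus, hippocampus, brain stem, cerebellum, cortex and plasma (0.05–0.4 g) weighed and radioactivity-counted. Uptake given as DUR = %ID/g × body weight/100.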

[4] = assay type: in vivo; details: rat i.v., Radioactivity
Method in brief: as §2

[5] = rat i.v., 1 nmol, 30 min, LC/MS
[6] = rat i.v., 11 nmol, 30 min, LC/MS
[7] = rat i.v., 18 nmol, 30 min, LC/MS

COc1ccccc1N1CCN(CCN(C(=O)c2ccc(F)cc2)c2ncccn2)CC1 [FPWAY, 4-Fluoro-N-{2-[4-(2-methoxyphenyl)-1-piperazinyl]ethyl}-N-(2-pyrimidinyl)benzamide]
Specific binding ratio [(DURtissue/DURCb)−1] Hippocampus ([1]; rat i.v., 1 nmol, 5 min, LC/MS): 2.30 and 2.30±0.42 | Specific binding ratio [(DURtissue/DURCb)−1] brain stem ([1]; rat i.v., 1 nmol, 5 min, LC/MS): 0.75±0.35 | Specific binding ratio [(DURtissue/DURCb)−1] caudate ([1]; rat i.v., 1 nmol, 5 min, LC/MS): 0.30±0.13 | Specific binding ratio [(DURtissue/DURCb)−1] cortex ([1]; rat i.v., 1 nmol, 5 min, LC/MS): 1.34±0.27 | Specific binding ratio [(DURtissue/DURCb)−1] thalamus ([1]; rat i.v., 1 nmol, 5 min, LC/MS): 0.84±0.30 | Specific binding ratio [(DURtissue/DURCb)−1] Hippocampus [1, 5]: 5.87 and 5.87±0.56 | Specific binding ratio [(DURtissue/DURCb)−1] brain stem [1, 5]: 1.99±0.53 | Specific binding ratio [(DURtissue/DURCb)−1] caudate [1, 5]: 0.95±0.06 | Specific binding ratio [(DURtissue/DURCb)−1] cortex [1, 5]: 2.29±0.06 | Specific binding ratio [(DURtissue/DURCb)−1] thalamus [1, 5]: 1.58±0.58 | Specific binding ratio [(DURtissue/DURCb)−1] Hippocampus [1, 6]: 2.43 and 2.43±0.35 | Specific binding ratio [(DURtissue/DURCb)−1] brain stem [1, 6]: 0.42±0.33 | Specific binding ratio [(DURtissue/DURCb)−1] caudate [1, 6]: 0.65±0.31 | Specific binding ratio [(DURtissue/DURCb)−1] cortex [1, 6]: 1.26±0.28 | Specific binding ratio [(DURtissue/DURCb)−1] thalamus [1, 6]: 0.78±0.29 | specific binding ratio hippocampus ([1]; rat i.v., 17 nmol, 30 min, hippocampus, LC/MS): 2.42 | Specific binding ratio [(DURtissue/DURCb)−1] Hippocampus [1, 7]: 2.42±0.28 | Specific binding ratio [(DURtissue/DURCb)−1] brain stem [1, 7]: 0.93±0.13 | Specific binding ratio [(DURtissue/DURCb)−1] caudate [1, 7]: 0.67±0.31 | Specific binding ratio [(DURtissue/DURCb)−1] cortex [1, 7]: 1.61±0.39 | Specific binding ratio [(DURtissue/DURCb)−1] thalamus [1, 7]: 0.91±0.14 | saturability of binding with increasing mass dose ([1]; rat, 1, 11 and 18 nmol mass doses, hippocampus): demonstrates saturability of binding | DUR Hippocampus ([2]; 1 nmol, 5 min): 4.28 %ID/g * body weight/100 and 4.28±0.35 %ID/g * body weight/100 | DUR brain stem ([2]; 1 nmol, 5 min): 2.36±0.35 %ID/g * body weight/100 | DUR caudate ([2]; 1 nmol, 5 min): 1.70±0.30 %ID/g * body weight/100 | DUR cerebellum ([2]; 1 nmol, 5 min): 1.31±0.21 %ID/g * body weight/100 | DUR cortex ([2]; 1 nmol, 5 min): 3.10±0.78 %ID/g * body weight/100 | DUR plasma ([2]; 1 nmol, 5 min): 0.49±0.17 %ID/g * body weight/100 | DUR thalamus ([2]; 1 nmol, 5 min): 2.39±0.45 %ID/g * body weight/100 | DUR Hippocampus ([2]; 1 nmol, 30 min): 2.20 %ID/g * body weight/100 and 2.20±0.38 %ID/g * body weight/100 | DUR brain stem ([2]; 1 nmol, 30 min): 0.98±0.05 %ID/g * body weight/100 | DUR caudate ([2]; 1 nmol, 30 min): 0.60±0.04 %ID/g * body weight/100 | DUR cerebellum ([2]; 1 nmol, 30 min): 0.32±0.08 %ID/g * body weight/100 | DUR cortex ([2]; 1 nmol, 30 min): 1.06±0.25 %ID/g * body weight/100 | DUR plasma ([2]; 1 nmol, 30 min): 0.21±0.07 %ID/g * body weight/100 | DUR thalamus ([2]; 1 nmol, 30 min): 0.81±0.02 %ID/g * body weight/100 | DUR Hippocampus ([2]; 11 nmol, 30 min): 0.79 %ID/g * body weight/100 and 0.79±0.08 %ID/g * body weight/100 | DUR brain stem ([2]; 11 nmol, 30 min): 0.32±0.05 %ID/g * body weight/100 | DUR caudate ([2]; 11 nmol, 30 min): 0.38±0.06 %ID/g * body weight/100 | DUR cerebellum ([2]; 11 nmol, 30 min): 0.23±0.03 %ID/g * body weight/100 | DUR cortex ([2]; 11 nmol, 30 min): 0.52±0.05 %ID/g * body weight/100 | DUR plasma ([2]; 11 nmol, 30 min): 0.13±0.02 %ID/g * body weight/100 | DUR thalamus ([2]; 11 nmol, 30 min): 0.41±0.08 %ID/g * body weight/100 | hippocampus uptake (DUR) ([2]; 17 nmol, 30 min, hippocampus): 0.53 | DUR Hippocampus ([2]; 18 nmol, 30 min): 0.53±0.03 %ID/g * body weight/100 | DUR brain stem ([2]; 18 nmol, 30 min): 0.30±0.05 %ID/g * body weight/100 | DUR caudate ([2]; 18 nmol, 30 min): 0.25±0.08 %ID/g * body weight/100 | DUR cerebellum ([2]; 18 nmol, 30 min): 0.16±0.02 %ID/g * body weight/100 | DUR cortex ([2]; 18 nmol, 30 min): 0.41±0.18 %ID/g * body weight/100 | DUR plasma ([2]; 18 nmol, 30 min): 0.33±0.11 %ID/g * body weight/100 | DUR thalamus ([2]; 18 nmol, 30 min): 0.30±0.04 %ID/g * body weight/100

COc1ccccc1N1CCN(CCN(C(=O)c2ccc(F)cc2)c2ncccn2)CC1 [[^18F]FPWAY, 4-Fluoro-N-{2-[4-(2-methoxyphenyl)-1-piperazinyl]ethyl}-N-(2-pyrimidinyl)benzamide]
Specific binding ratio [(DURtissue/DURCb)−1] Hippocampus ([3]; 1 nmol, 5 min): 1.95±0.45 | Specific binding ratio [(DURtissue/DURCb)−1] brain stem ([3]; 1 nmol, 5 min): 0.63±0.08 | Specific binding ratio [(DURtissue/DURCb)−1] caudate ([3]; 1 nmol, 5 min): 0.38±0.06 | Specific binding ratio [(DURtissue/DURCb)−1] cortex ([3]; 1 nmol, 5 min): 1.41±0.13 | Specific binding ratio [(DURtissue/DURCb)−1] thalamus ([3]; 1 nmol, 5 min): 0.64±0.04 | Specific binding ratio [(DURtissue/DURCb)−1] Hippocampus ([3]; 1 nmol, 30 min): 5.38±0.23 | Specific binding ratio [(DURtissue/DURCb)−1] brain stem ([3]; 1 nmol, 30 min): 1.12±0.06 | Specific binding ratio [(DURtissue/DURCb)−1] caudate ([3]; 1 nmol, 30 min): 0.53±0.17 | Specific binding ratio [(DURtissue/DURCb)−1] cortex ([3]; 1 nmol, 30 min): 2.04±0.18 | Specific binding ratio [(DURtissue/DURCb)−1] thalamus ([3]; 1 nmol, 30 min): 1.29±0.13 | Specific binding ratio [(DURtissue/DURCb)−1] Hippocampus ([3]; 11 nmol, 30 min): 2.72±0.37 | Specific binding ratio [(DURtissue/DURCb)−1] brain stem ([3]; 11 nmol, 30 min): 0.68±0.14 | Specific binding ratio [(DURtissue/DURCb)−1] caudate ([3]; 11 nmol, 30 min): 0.33±0.06 | Specific binding ratio [(DURtissue/DURCb)−1] cortex ([3]; 11 nmol, 30 min): 1.26±0.11 | Specific binding ratio [(DURtissue/DURCb)−1] thalamus ([3]; 11 nmol, 30 min): 0.70±0.12 | Specific binding ratio [(DURtissue/DURCb)−1] Hippocampus ([3]; 18 nmol, 30 min): 2.57±0.21 | Specific binding ratio [(DURtissue/DURCb)−1] brain stem ([3]; 18 nmol, 30 min): 0.85±0.26 | Specific binding ratio [(DURtissue/DURCb)−1] caudate ([3]; 18 nmol, 30 min): 0.63±0.34 | Specific binding ratio [(DURtissue/DURCb)−1] cortex ([3]; 18 nmol, 30 min): 1.81±0.83 | Specific binding ratio [(DURtissue/DURCb)−1] thalamus ([3]; 18 nmol, 30 min): 0.90±0.13 | DUR Hippocampus ([4]; 1 nmol, 5 min): 4.50 %ID/g * body weight/100 and 4.50±0.41 %ID/g * body weight/100 | DUR brain stem ([4]; 1 nmol, 5 min): 2.53±0.48 %ID/g * body weight/100 | DUR caudate ([4]; 1 nmol, 5 min): 2.14±0.27 %ID/g * body weight/100 | DUR cerebellum ([4]; 1 nmol, 5 min): 1.55±0.24 %ID/g * body weight/100 | DUR cortex ([4]; 1 nmol, 5 min): 3.75±0.74 %ID/g * body weight/100 | DUR thalamus ([4]; 1 nmol, 5 min): 2.54±0.43 %ID/g * body weight/100 | DUR Hippocampus ([4]; 1 nmol, 30 min): 2.34±0.22 %ID/g * body weight/100 | DUR brain stem ([4]; 1 nmol, 30 min): 0.78±0.08 %ID/g * body weight/100 | DUR caudate ([4]; 1 nmol, 30 min): 0.56±0.01 %ID/g * body weight/100 | DUR cerebellum ([4]; 1 nmol, 30 min): 0.36±0.05 %ID/g * body weight/100 | DUR cortex ([4]; 1 nmol, 30 min): 1.12±0.18 %ID/g * body weight/100 | DUR thalamus ([4]; 1 nmol, 30 min): 0.84±0.06 %ID/g * body weight/100 | DUR Hippocampus ([4]; 11 nmol, 30 min): 0.83±0.03 %ID/g * body weight/100 | DUR brain stem ([4]; 11 nmol, 30 min): 0.37±0.05 %ID/g * body weight/100 | DUR caudate ([4]; 11 nmol, 30 min): 0.30±0.02 %ID/g * body weight/100 | DUR cerebellum ([4]; 11 nmol, 30 min): 0.22±0.02 %ID/g * body weight/100 | DUR cortex ([4]; 11 nmol, 30 min): 0.50±0.04 %ID/g * body weight/100 | DUR thalamus ([4]; 11 nmol, 30 min): 0.38±0.02 %ID/g * body weight/100 | DUR Hippocampus ([4]; 18 nmol, 30 min): 0.53±0.02 %ID/g * body weight/100 | DUR brain stem ([4]; 18 nmol, 30 min): 0.27±0.03 %ID/g * body weight/100 | DUR caudate ([4]; 18 nmol, 30 min): 0.24±0.04 %ID/g * body weight/100 | DUR cerebellum ([4]; 18 nmol, 30 min): 0.15±0.01 %ID/g * body weight/100 | DUR cortex ([4]; 18 nmol, 30 min): 0.41±0.13 %ID/g * body weight/100 | DUR thalamus ([4]; 18 nmol, 30 min): 0.28±0.02 %ID/g * body weight/100
